According to ChEMBL document CHEMBL1150354, “'Hybrid' benzofuran-benzopyran congeners as rigid analogs of hallucinogenic phenethylamines” (Bioorg Med Chem, 2008):

Assays:
[1] = target: T1, 5-hydroxytryptamine receptor 2A (Rattus norvegicus, UniProt P14842); experiment: Displacement of [3H]ketanserin from rat 5HT2A receptor expressed in mouse NIH3T3 cells; assay type: cell-based
Summary of the method: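 Membranes came from NIH-3T3 cells stably expressing rat 5-HT2A receptor (GF-6, 5500 fmol/mg). Competition used 0.5nM [3H]-ketanserin against increasing test compound concentrations (ca. 10 pM - 10 μM). Curves were fitted to give Ki, reported as mean (SEM) over n experiments.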

[2] = target: 5-hydroxytryptamine receptor 2A (Rattus norvegicus) (UniProt P14842); experiment: Intrinsic activity at rat 5HT2A receptor expressed in mouse NIH3T3 cells assessed as stimulation of inositol phosphate accumulation relative to serotonin; assay type: functional, cell-based
Sequence of 5-hydroxytryptamine receptor 2A (Rattus norvegicus) (P14842 whole entry): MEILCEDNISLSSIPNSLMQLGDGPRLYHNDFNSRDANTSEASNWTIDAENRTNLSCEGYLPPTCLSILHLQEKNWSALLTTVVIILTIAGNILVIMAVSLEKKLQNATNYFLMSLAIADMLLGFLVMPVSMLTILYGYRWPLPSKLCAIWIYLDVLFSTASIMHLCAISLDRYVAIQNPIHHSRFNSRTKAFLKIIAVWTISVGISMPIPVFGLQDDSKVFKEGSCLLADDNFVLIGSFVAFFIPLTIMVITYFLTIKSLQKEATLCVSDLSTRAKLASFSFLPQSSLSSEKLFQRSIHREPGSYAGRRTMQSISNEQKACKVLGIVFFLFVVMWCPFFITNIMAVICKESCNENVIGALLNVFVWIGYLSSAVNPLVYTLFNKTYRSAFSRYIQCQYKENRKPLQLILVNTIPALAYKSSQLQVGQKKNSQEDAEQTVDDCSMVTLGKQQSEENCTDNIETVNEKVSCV
Summary of the method: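 NIH-3T3 cells stably expressing rat 5-HT2A receptor (GF-6, 5500 fmol/mg), kept in DMEM with 300 μg/ml G-418. Read-out was stimulated radiolabeled inositol phosphate accumulation. Each plate normalized to water-stimulated wells (0%) and 10 μM serotonin (100%). EC50 and intrinsic activity given as mean (SEM) over n experiments.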

[3] = target: T1, 5-hydroxytryptamine receptor 2A; experiment: Agonist activity at rat 5HT2A receptor expressed in mouse NIH3T3 cells assessed as stimulation of inositol phosphate accumulation; assay type: functional, cell-based
Summary of the method: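 Read-out was stimulated radiolabeled inositol phosphate accumulation. Each plate normalized to water-stimulated wells (0%) and 10 μM serotonin (100%). EC50 and intrinsic activity given as mean (SEM) over n experiments.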

Rattus norvegicus [4] = experiment: Hallucinogenic activity in D-lysergic acid N,N-diethylamide-trained Sprague-Dawley rat assessed as selection of drug-appropriate lever at 0.50 mg/kg, ip after 30 mins by two-lever drug discrimination assay; assay type: functional; details: dose 0.5 mg/kg; route intraperitoneal
Summary of the method: (§1)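 Male Sprague-Dawley rats (200-220 g at start) trained to discriminate LSD (0.08 mg/kg ip) from saline, FR50 food-reinforced two-lever task, training to ≥85% accuracy on 8 of 10 sessions. Test drug given ip 30 min before an extinction session, ended at 50 presses on one lever. %SDL is the percentage of rats choosing the drug lever per dose. Treatments randomized.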

Rattus norvegicus [5] = experiment: Hallucinogenic activity in D-lysergic acid N,N-diethylamide-trained Sprague-Dawley rat assessed as disrupted behavior at 0.50 mg/kg, ip after 30 mins by two-lever drug discrimination assay; assay type: functional; details: dose 0.5 mg/kg; route intraperitoneal
Summary of the method: (§2)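 Male Sprague-Dawley rats (200-220 g at start) trained to discriminate LSD tartrate (186 nmol/kg; 0.08 mg/kg, ip) from saline, FR50 food reinforcement, two levers. Test drug given ip 30 min before an extinction session. A session was scored as disruption if 50 presses on one lever were not completed within 5 min. %D is the percentage of rats disrupted at each dose.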

Rattus norvegicus [6] = experiment: Hallucinogenic activity in D-lysergic acid N,N-diethylamide-trained Sprague-Dawley rat assessed as selection of drug-appropriate lever at 0.25 mg/kg, ip after 30 mins by two-lever drug discrimination assay; assay type: functional; details: route intraperitoneal; summary of the method: as §1
Rattus norvegicus [7] = experiment: Hallucinogenic activity in D-lysergic acid N,N-diethylamide-trained Sprague-Dawley rat assessed as selection of drug-appropriate lever at 0.38 mg/kg, ip after 30 mins by two-lever drug discrimination assay; assay type: functional; details: route intraperitoneal; summary of the method: as §1
Rattus norvegicus [8] = experiment: Hallucinogenic activity in D-lysergic acid N,N-diethylamide-trained Sprague-Dawley rat assessed as disrupted behavior at 0.25 mg/kg, ip after 30 mins by two-lever drug discrimination assay; assay type: functional; details: route intraperitoneal; summary of the method: as §2
Rattus norvegicus [9] = experiment: Hallucinogenic activity in D-lysergic acid N,N-diethylamide-trained Sprague-Dawley rat assessed as disrupted behavior at 0.38 mg/kg, ip after 30 mins by two-lever drug discrimination assay; assay type: functional; details: route intraperitoneal; summary of the method: as §2
Rattus norvegicus [10] = experiment: Hallucinogenic activity in D-lysergic acid N,N-diethylamide-trained Sprague-Dawley rat assessed as selection of drug-appropriate lever at 0.35 mg/kg, ip after 30 mins by two-lever drug discrimination assay; assay type: functional; details: route intraperitoneal; summary of the method: as §1
Rattus norvegicus [11] = experiment: Hallucinogenic activity in D-lysergic acid N,N-diethylamide-trained Sprague-Dawley rat assessed as disrupted behavior at 0.17 mg/kg, ip after 30 mins by two-lever drug discrimination assay; assay type: functional; details: route intraperitoneal; summary of the method: as §2
Rattus norvegicus [12] = experiment: Hallucinogenic activity in D-lysergic acid N,N-diethylamide-trained Sprague-Dawley rat assessed as disrupted behavior at 0.35 mg/kg, ip after 30 mins by two-lever drug discrimination assay; assay type: functional; details: route intraperitoneal; summary of the method: as §2
Rattus norvegicus [13] = experiment: Hallucinogenic potency in ip dosed D-lysergic acid N,N-diethylamide-trained Sprague-Dawley rat after 30 mins; assay type: functional; details: 0.5 h
Rattus norvegicus [14] = experiment: Hallucinogenic activity in D-lysergic acid N,N-diethylamide-trained Sprague-Dawley rat assessed as selection of drug-appropriate lever at 0.17 mg/kg, ip after 30 mins by two-lever drug discrimination assay; assay type: functional; details: route intraperitoneal; summary of the method: as §1
Rattus norvegicus [15] = experiment: Hallucinogenic activity in D-lysergic acid N,N-diethylamide-trained Sprague-Dawley rat assessed as disrupted behavior at 0.09 mg/kg, ip after 30 mins by two-lever drug discrimination assay; assay type: functional; details: route intraperitoneal; summary of the method: as §2
Rattus norvegicus [16] = experiment: Hallucinogenic activity in D-lysergic acid N,N-diethylamide-trained Sprague-Dawley rat assessed as selection of drug-appropriate lever at 0.09 mg/kg, ip after 30 mins by two-lever drug discrimination assay; assay type: functional; details: route intraperitoneal; summary of the method: as §1
Rattus norvegicus [17] = experiment: Hallucinogenic activity in D-lysergic acid N,N-diethylamide-trained Sprague-Dawley rat assessed as disrupted behavior at 0.69 mg/kg, ip after 30 mins by two-lever drug discrimination assay; assay type: functional; details: route intraperitoneal; summary of the method: as §2
Rattus norvegicus [18] = experiment: Hallucinogenic activity in D-lysergic acid N,N-diethylamide-trained Sprague-Dawley rat assessed as selection of drug-appropriate lever at 0.69 mg/kg, ip after 30 mins by two-lever drug discrimination assay; assay type: functional; details: route intraperitoneal; summary of the method: as §1

T1 sequence (P14842 whole entry): as above

`CC(N)Cc1c2c(c(Br)c3c1OCC3)OCC2` (centres undefined) gave a Ki [1] of 1 nM and an Intrinsic activity [2] of 88%.

Work on `NCCc1c2c(c(Br)c3c1OCCC3)OCCC2` yielded an EC50 [3] of 241 nM, a Ki [1] of 4.5 nM and an Intrinsic activity [2] of 61%.

`COc1cc(CC(C)N)c(OC)cc1Br` (centres undefined) [BROLAMFETAMINE] showed an Activity (Rattus norvegicus [4]) of 89%, an Activity (Rattus norvegicus [5]) of 36% and an Activity (Rattus norvegicus [6]) of 29%. It also gave an Activity (Rattus norvegicus [7]) of 50%, an Activity (Rattus norvegicus [8]) of 46% and an Activity (Rattus norvegicus [9]) of 40%. The Intrinsic activity [2] was 73%.

Work on `CC(N)Cc1c2c(c(Br)c3c1OCC3)OCCC2` (centres undefined) yielded an EC50 [3] of 19 nM, an Activity (Rattus norvegicus [10]) of 83% and an Activity (Rattus norvegicus [11]) of 0%. The Ki [1] was 3.6 nM, the Activity (Rattus norvegicus [12]) was 0% and the ED50 (Rattus norvegicus [13]) was 0.38 µmol/kg. The Activity (Rattus norvegicus [14]) was 54%, the Activity (Rattus norvegicus [15]) was 0% and the Activity (Rattus norvegicus [16]) was 33%. For the same compound, the Intrinsic activity [2] was 86%.

Compound `CC(N)Cc1c2c(c(Br)c3c1OCCC3)OCC2` (centres undefined) has an EC50 [3] of 78 nM, an Activity (Rattus norvegicus [10]) of 41% and an Activity (Rattus norvegicus [17]) of 0%. The Activity (Rattus norvegicus [11]) was 17%, the Ki [1] was 5.3 nM and the Activity (Rattus norvegicus [12]) was 0%. The ED50 (Rattus norvegicus [13]) was 1.16 µmol/kg, the Activity (Rattus norvegicus [14]) was 10% and the Activity (Rattus norvegicus [18]) was 80%. It also gave an Intrinsic activity [2] of 74%.

`CC(N)Cc1c2c(c(Br)c3ccoc13)OCCC2` (centres undefined) was tested, and the EC50 [3] was 13 nM, the Ki [1] was 1 nM and the Intrinsic activity [2] was 102%.

`CC(N)Cc1c2c(c(Br)c3c1OCCC3)OCCC2` (centres undefined) gave an EC50 [3] of 258 nM, a Ki [1] of 3.1 nM and an Intrinsic activity [2] of 72%.

In the case of `NCCc1c2c(c(Br)c3c1OCC3)OCCC2`, the EC50 [3] is reported as 9.4 nM, the Ki [1] is reported as 11 nM and the Intrinsic activity [2] is reported as 61%.

`NCCc1c2c(c(Br)c3c1OCCC3)OCC2` gave an EC50 [3] of 146 nM, a Ki [1] of 8.4 nM and an Intrinsic activity [2] of 64%.
